The values that follow come from ChEMBL document CHEMBL2440107, “Quinazolino linked 4β-amidopodophyllotoxin conjugates regulate angiogenic pathway and control breast cancer cell proliferation” (Bioorg Med Chem, 2013).

Data set [1] relates to MCF7. Briefly: Cell cycle arrest in human MCF7 cells assessed as accumulation at G1 phase at 4 uM after 24 hrs by propidium iodide staining-based flow cytometric analysis (reference value: 77%). The class given is functional. (A flow cytometer gives signals particle by particle.)
Data set [2] deals with MCF7. Briefly: Cell cycle arrest in human MCF7 cells assessed as accumulation at G0 phase at 4 uM after 24 hrs by propidium iodide staining-based flow cytometric analysis (reference value: 3%). The class given is functional.
Data set [3] relates to MCF7. Briefly: Cell cycle arrest in human MCF7 cells assessed as accumulation at S phase at 4 uM after 24 hrs by propidium iodide staining-based flow cytometric analysis (reference value: 5%). The class given is functional.
The test system of data set [4] is MCF7. Briefly: Cell cycle arrest in human MCF7 cells assessed as accumulation at G2/M phase at 4 uM after 24 hrs by propidium iodide staining-based flow cytometric analysis (reference value: 15%). The class given is functional.
For data set [5], the system named is HUVEC. The experiment in a line: Cytotoxicity against HUVEC assessed as cell viability at 1 uM after 6 hrs by MTT assay. The class given is cell-based. Particulars: human. An outline of the steps:
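HUVEC at 10,000 cells/well exposed for 6 h across 0.5–32 µM; percent viability plotted, etoposide as standard. Triplicates, Student t-test.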

In data set [6] the test system is MCF7. The experiment in a line: Antimitotic activity in human MCF7 cells assessed as downregulation of Cdk1 protein expression at 4 uM after 24 hrs by Western blotting analysis. The class given is functional, cell-based. Background: Immunoblotting shows a protein as a band on a membrane.
The next data set concerns MDA-MB-231. The experiment in a line: Cytotoxicity against human MDA-MB-231 cells assessed as cell viability at 0.5 to 32 uM after 24 hrs by MTT assay. The class given is functional, cell-based. In short, it runs like this:
(§1)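 Cells seeded at 10,000/well, incubated overnight, then exposed 24 h to 0.5–32 µM, etoposide as standard. MTT added, 2 h at 37 °C; formazan solubilised in extraction buffer, OD read at 570 nm; percent viability determined. Triplicates, Student t-test.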

For data set [7], the system named is MCF7. Briefly: Antiangiogenic activity in human MCF7 cells assessed as downregulation of STAT3 protein expression at 4 uM after 24 hrs by Western blotting analysis. The class given is functional, cell-based.
Data set [8] concerns MCF7. The experiment in a line: Antiangiogenic activity in human MCF7 cells assessed as upregulation of STAT1 protein expression at 4 uM after 24 hrs by Western blotting analysis. The class given is functional, cell-based.
Data set [9] deals with MCF7. Briefly: Antiangiogenic activity in human MCF7 cells assessed as downregulation of phosphorylated ERK1/2 protein expression at 4 uM after 24 hrs by Western blotting analysis. The class given is functional, cell-based.
Data set [10] concerns MCF7. The experiment in a line: Antiinvasive activity in human MCF7 cells assessed as downregulation of alphaVbeta3 integrin protein expression at 4 uM after 24 hrs by Western blot analysis. The class given is functional, cell-based.
For a further data set, the system named is PANC-1. The experiment in a line: Cytotoxicity against human PANC1 cells assessed as cell viability at 0.5 to 32 uM after 24 hrs by MTT assay. The class given is functional, cell-based. In short, it runs like this:
as §1
For orientation: Tetrazolium assays rely on reduction of a dye to a coloured formazan, in cell work by metabolically active cells.

Data set [11] concerns MCF7. Briefly: Antiangiogenic activity in human MCF7 cells assessed as downregulation of ERK1/2 protein expression at 4 uM after 24 hrs by Western blotting analysis. The class given is functional, cell-based.
For data set [12], the system named is MCF7. The experiment in a line: Induction of apoptosis in human MCF7 cells assessed as upregulation of cytochrome-c protein expression in cytosol at 4 uM after 24 hrs by Western blotting analysis. The class given is functional, cell-based.
Data set [13] deals with MCF7. The experiment in a line: Cytotoxicity against human MCF7 cells assessed as cell viability at 0.5 to 32 uM after 24 hrs by MTT assay. The class given is functional, cell-based. In short, it runs like this: as §1
Data set [14] has as its system MCF7. The experiment in a line: Antiangiogenic activity in human MCF7 cells assessed as downregulation of VEGF-A protein expression at 4 uM after 24 hrs by Western blotting analysis. The class given is functional, cell-based.
For data set [15], the system named is MCF7. The experiment in a line: Antimitotic activity in human MCF7 cells assessed as upregulation of p53 protein expression at 4 uM after 24 hrs by Western blotting analysis. The class given is functional, cell-based.
Data set [16] deals with MCF7. The experiment in a line: Antiangiogenic activity in human MCF7 cells assessed as effect on AKT1 protein expression at 4 uM after 24 hrs by Western blotting analysis. The class given is functional, cell-based.
The test system of data set [17] is MCF7. Briefly: Antiangiogenic activity in human MCF7 cells assessed as downregulation of AKT phosphorylation at Ser473 at 4 uM after 24 hrs by Western blotting analysis. The class given is functional, cell-based.
Data set [18] relates to MCF7. The experiment in a line: Induction of apoptosis in human MCF7 cells assessed as upregulation of caspase-9 protein expression at 4 uM after 24 hrs by Western blotting analysis. The class given is functional, cell-based.
Data set [19] has as its system MCF7. The experiment in a line: Antimitotic activity in human MCF7 cells assessed as upregulation of cyclin B1 protein expression at 4 uM after 24 hrs by Western blotting analysis. The class given is functional, cell-based.
Data set [20] concerns MCF7. Briefly: Disruption of mitochondrial membrane potential in human MCF7 cells at 4 uM after 24 hrs by JC-1 dye-based fluorescence assay. The class given is functional, cell-based. In short, it runs like this:
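MCF-7 cells exposed 24 h at 4 µM, etoposide as reference, then stained with 2.5 µM JC-1 for 20 min at room temperature. Fluorescence imaging: red J-aggregates indicate intact potential, green monomers indicate loss, read as red-to-green shift.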

The subject of data set [21] is HUVEC. The experiment in a line: Antiangiogenic activity in HUVEC assessed as inhibition of VEGF-A-induced tube formation at 1 uM after 6 hrs by inverted microscopic analysis. Conditions: Homo sapiens. The class given is functional, cell-based. In short, it runs like this: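 HUVEC (ECM medium, 5% FBS, 1% ECGS) seeded at 5×10^3 cells/well on EC matrix solidified at 37 °C, grown 12 h in endothelial growth media, then treated at 1 µM final for about 6 h. Tube formation examined by inverted microscopy. Etoposide as reference.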

Structures are written as SMILES. Active and inactive are the calls of the source. The calls are words filed in the database; no cut-off is given here.

With `COc1cc([C@@H]2c3cc4c(cc3[C@@H](NC(=O)CCCCOc3ccc5nc(C)n(-c6cc(OC)c(OC)c(OC)c6)c(=O)c5c3)[C@H]3COC(=O)[C@H]23)OCO4)cc(OC)c1OC`, the Activity worked out at 51% in the data set on MCF7 [1], 10% with MCF7 [2], 5% in the data set on MCF7 [3] and 35% in the data set on MCF7 [4].
Consider `COc1cc([C@@H]2c3cc4c(cc3[C@@H](NC(=O)CCCCOc3ccc5nc(C)n(-c6ccc(F)cc6)c(=O)c5c3)[C@H]3COC(=O)[C@H]23)OCO4)cc(OC)c1OC`, for which the Activity stood at 49% with MCF7 [1], 8% in the data set with MCF7 [2], 5% in the data set on MCF7 [3] and 38% in the data set with MCF7 [4].
As to `COc1cc([C@@H]2c3cc4c(cc3[C@@H](NC(=O)CCCCCOc3ccc5nc(C)n(-c6ccc([N+](=O)[O-])cc6)c(=O)c5c3)[C@H]3COC(=O)[C@H]23)OCO4)cc(OC)c1OC`, the Activity entry was “Non-toxic” in the data set with HUVEC [5]; 49% with MCF7 [1]; 5% with MCF7 [2]; 5% in the data set on MCF7 [3]; 41% with MCF7 [4]. Further, the result in the data set with MCF7 [6], with MDA-MB-231, with MCF7 [7], in the data set with MCF7 [8], with MCF7 [9] and in the data set on MCF7 [10] was Active. For the same molecule, the outcome in the data set on PANC-1, in the data set with MCF7 [11], in the data set on MCF7 [12], in the data set on MCF7 [13], in the data set on MCF7 [14] and in the data set on MCF7 [15] was Active. The outcome in the data set with MCF7 [17], in the data set on MCF7 [18] and in the data set with MCF7 [19] was Active. Besides, in the data set on MCF7 [16], the result was inactive.
With `COc1ccc(-n2c(C)nc3ccc(OCCCCC(=O)N[C@@H]4c5cc6c(cc5[C@@H](c5cc(OC)c(OC)c(OC)c5)[C@H]5C(=O)OC[C@@H]54)OCO6)cc3c2=O)cc1`, the Activity in the data set on MCF7 [1] came out at 44%; in the data set on MCF7 [2] it was 7%; in the data set on MCF7 [3] it was 10%; in the data set with MCF7 [4], 39%.
In the same order, the values of `COc1cc([C@@H]2c3cc4c(cc3[C@@H](NC(=O)CCCCCOc3ccc5nc(C)n(-c6cc(OC)c(OC)c(OC)c6)c(=O)c5c3)[C@H]3COC(=O)[C@H]23)OCO4)cc(OC)c1OC` are 50%, 7%, 5% and 39%.
On to `COc1cc([C@@H]2c3cc4c(cc3[C@@H](NC(=O)CCCCOc3ccc5nc(C)n(-c6ccc([N+](=O)[O-])cc6)c(=O)c5c3)[C@H]3COC(=O)[C@H]23)OCO4)cc(OC)c1OC`, for which the Activity with MCF7 [1] turned out to be 51%; in the data set on MCF7 [2] it was 5%; in the data set with MCF7 [3] it was 5%; in the data set with MCF7 [4] it was 40%.
In the case of `COc1cc([C@@H]2c3cc4c(cc3[C@@H](NC(=O)CCCCCOc3ccc5nc(C)n(-c6ccc(Cl)c(Cl)c6)c(=O)c5c3)[C@H]3COC(=O)[C@H]23)OCO4)cc(OC)c1OC`, the Activity entry in the data set with HUVEC [5] is “Non-toxic”; with MCF7 [1] it was 45%; in the data set on MCF7 [2], 10%; in the data set with MCF7 [3], 5%; in the data set on MCF7 [4], 40%. Moreover, the result in the data set on MCF7 [6], in the data set with MDA-MB-231, with MCF7 [7], in the data set with MCF7 [8], with MCF7 [9] and in the data set on MCF7 [20] was Active. Moreover, the outcome with MCF7 [10], in the data set on PANC-1, with MCF7 [11], with MCF7 [12], with MCF7 [13] and in the data set on MCF7 [14] was Active. Also, the result with MCF7 [15], in the data set on MCF7 [17], in the data set with MCF7 [18] and in the data set on MCF7 [19] was Active. Besides, in the data set on HUVEC [21], the inhibition result is “Active”. The result in the data set on MCF7 [16] was inactive.
With `COc1cc([C@@H]2c3cc4c(cc3[C@@H](NC(=O)CCCCOc3ccc5nc(C)n(-c6ccc(Cl)c(Cl)c6)c(=O)c5c3)[C@H]3COC(=O)[C@H]23)OCO4)cc(OC)c1OC`, the Activity in the data set on MCF7 [1] is given as 49%; in the data set on MCF7 [2], 12%; with MCF7 [3] it was 5%; with MCF7 [4], 34%.
`COc1cc(OC)cc(-n2c(C)nc3ccc(OCCCCCC(=O)N[C@@H]4c5cc6c(cc5[C@@H](c5cc(OC)c(OC)c(OC)c5)[C@H]5C(=O)OC[C@@H]54)OCO6)cc3c2=O)c1`: the Activity was determined as 49% in the data set on MCF7 [1], 9% with MCF7 [2], 5% in the data set with MCF7 [3] and 37% in the data set on MCF7 [4].
Take `COc1ccc(-n2c(C)nc3ccc(OCCCCCC(=O)N[C@@H]4c5cc6c(cc5[C@@H](c5cc(OC)c(OC)c(OC)c5)[C@H]5C(=O)OC[C@@H]54)OCO6)cc3c2=O)cc1`: the Activity entry with HUVEC [5] is given as “Non-toxic”; in the data set with MCF7 [1], 47%; in the data set with MCF7 [2] it was 8%; in the data set on MCF7 [3], 4%; in the data set with MCF7 [4] it was 41%. For the same molecule, the result in the data set on MCF7 [6], with MDA-MB-231, with MCF7 [7], in the data set with MCF7 [8], in the data set with MCF7 [9] and in the data set with MCF7 [10] was Active. Moreover, the outcome in the data set on PANC-1, with MCF7 [11], with MCF7 [12], in the data set on MCF7 [13], in the data set with MCF7 [14] and in the data set on MCF7 [15] was Active. For the same molecule, the outcome in the data set on MCF7 [17], in the data set on MCF7 [18] and in the data set on MCF7 [19] was Active. Moreover, the result in the data set on MCF7 [16] was inactive.
Regarding `COc1cc([C@@H]2c3cc4c(cc3[C@@H](O[C@@H]3O[C@@H]5CO[C@@H](C)O[C@H]5[C@H](O)[C@H]3O)[C@H]3COC(=O)[C@H]23)OCO4)cc(OC)c1O` [ETOPOSIDE], the Activity entry in the data set with HUVEC [5] is listed as “Non-toxic”; in the data set with MCF7 [1] it was 18%; with MCF7 [2] it was 9%; in the data set on MCF7 [3], 6%; with MCF7 [4], 67%. Further, the outcome in the data set with MCF7 [20], in the data set on MCF7 [10], in the data set with MCF7 [12] and with MCF7 [18] was Active.
As to `COc1cc(OC)cc(-n2c(C)nc3ccc(OCCCCC(=O)N[C@@H]4c5cc6c(cc5[C@@H](c5cc(OC)c(OC)c(OC)c5)[C@H]5C(=O)OC[C@@H]54)OCO6)cc3c2=O)c1`, the Activity with MCF7 [1] is 49%; in the data set on MCF7 [2] it was 6%; with MCF7 [3] it was 6%; in the data set with MCF7 [4], 39%.
